Reference: ChEMBL document CHEMBL4130555, “Heterodimeric Diterpenoids Isolated from Euphorbia ebracteolata Roots and Their Inhibitory Effects on α-Glucosidase” (J Nat Prod, 2017)

Tests used:
[1] = Inhibition of baker's yeast alpha-glucosidase using p-nitrophenyl-alpha-D-glucopyranoside as substrate preincubated for 0.5 hrs followed by substrate addition measured for 0.5 hrs; design: species or system Saccharomyces cerevisiae
Outline: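 Enzyme activity measured with p-NPG as substrate, acarbose run alongside as positive control; procedure follows a previously published protocol.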

[2] = Inhibition of acetyltransferase activity of Mycobacterium tuberculosis H37Rv GlmU expressed in Escherichia coli BL21(DE3) using acetylcoA as substrate after 30 mins
A549 = assay: Cytotoxicity against human A549 cells by MTT assay; assay type: functional, cell-based
Bel-7402 = assay: Cytotoxicity against human Bel7402 cells by MTT assay; assay type: functional, cell-based
BGC-823 = assay: Cytotoxicity against human BGC823 cells by MTT assay; assay type: functional, cell-based
HCT-8 = assay: Cytotoxicity against human HCT8 cells by MTT assay; assay type: functional, cell-based
A2780 = assay: Cytotoxicity against human A2780 cells by MTT assay; assay type: functional, cell-based
[3] = Non-competitive inhibition of baker's yeast alpha-glucosidase using p-nitrophenyl alpha-D-glucopyranoside as substrate preincubated for 0.5 hrs followed by substrate addition measured for 0.5 hrs by Lineweaver-Burk plot analysis; design: species or system Saccharomyces cerevisiae

C=C[C@@]1(C)CC[C@]2(C)c3cc4c(c(C)c3CC[C@H]2C1)O[C@@H]1C2=C(C)C(=O)O[C@@]2(O4)[C@H](O)[C@H]2[C@]3(C)CCCC(C)(C)[C@H]3CC[C@@]12O
IC50 [1]: 50.4 µM
IC50 [2]: 41.9 µM
IC50 (A549): > 100 µM
IC50 (Bel-7402): > 100 µM
IC50 (BGC-823): > 100 µM
IC50 (HCT-8): > 100 µM
IC50 (A2780): > 100 µM

C=C[C@@]1(C)CC[C@]2(C)c3cc(O[C@@]45OC(=O)C(C)=C4[C@H]4O[C@]46CC[C@@H]4C(C)(C)CCC[C@@]4(C)[C@@H]6[C@H]5O)c(O)c(C)c3CC[C@H]2C1
IC50 [1]: 7.94 µM
Ki [3]: 10.8 µM
IC50 [2]: > 100 µM
IC50 (A549): > 100 µM
IC50 (Bel-7402): > 100 µM
IC50 (BGC-823): > 100 µM
IC50 (HCT-8): > 100 µM
IC50 (A2780): > 100 µM

C[C@H]1O[C@H](O[C@H]2[C@H](O)[C@@H](O)[C@@H](O[C@H]3[C@H](O)[C@@H](O)C(O)O[C@@H]3CO)O[C@@H]2CO)[C@H](O)[C@@H](O)[C@@H]1N[C@H]1C=C(CO)[C@@H](O)[C@H](O)[C@H]1O (stereo partly specified) [ACARBOSE]
IC50 [1]: 579 µM
